Bioassay records as filed in PubChem BioAssay.
Most compounds without a hit are left out; they make up all but 1.6% or so of the library.
FLuc act counter – affects firefly luciferase, flagging false hits in luciferase stimulation screens; P08659; ATPlite luciferase biochemical, luminescence, 10 min; 0 = ATP-free wells, 1 = DMSO control; activation factor at 10 µM; 200,000 tested, under 10 active;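 active = luciferase activation factor, scaled between plate controls, of at least 2 with compound at 10 µM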
Target sequence (P08659 whole entry, looked up): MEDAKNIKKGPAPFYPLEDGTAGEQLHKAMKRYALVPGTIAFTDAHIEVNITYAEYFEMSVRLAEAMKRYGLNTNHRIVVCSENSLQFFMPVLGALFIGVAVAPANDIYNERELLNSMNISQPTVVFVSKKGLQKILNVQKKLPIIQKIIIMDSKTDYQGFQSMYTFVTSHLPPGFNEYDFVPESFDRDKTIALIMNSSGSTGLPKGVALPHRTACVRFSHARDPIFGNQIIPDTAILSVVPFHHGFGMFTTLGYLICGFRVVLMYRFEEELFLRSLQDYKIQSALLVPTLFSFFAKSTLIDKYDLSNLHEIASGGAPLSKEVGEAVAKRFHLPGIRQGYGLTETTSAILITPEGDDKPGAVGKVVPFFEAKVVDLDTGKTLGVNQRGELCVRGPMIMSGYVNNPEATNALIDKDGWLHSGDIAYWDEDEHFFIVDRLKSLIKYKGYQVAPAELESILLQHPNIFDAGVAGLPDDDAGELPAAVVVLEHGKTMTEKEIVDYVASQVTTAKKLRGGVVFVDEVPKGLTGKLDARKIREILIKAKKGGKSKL
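assay system = Luciferase/luciferin detection reagent, cell-free biochemical luciferase assay | also added = ATP substrate | times = 10 min post-reagent at room temperature | measured by = luminescence from luciferase reaction | measure = luciferase activation, seen as luminescence increase over controls | benchmarks = low control with PBS replacing ATP, high control enzyme plus ATP without compound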
FLuc inh counter – Photinus pyralis luciferase inhibition counter-screen; P08659; ATPLite firefly luciferase biochemical luminescence, 10 min; 1.5% of 200,000 active; inhibition, % at 10 µM;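 active = inhibition above about 50% when tested at 10 µM, limit read from the data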
PPC-1+TRAIL kill – PPC-1 cancer cell killing with TRAIL present; AID 1443; cell killing (% activity), % at 4 µM or 5 µM; 0.41% of 220,000 active; PPC-1 cells + TRAIL, ATPLite viability luminescence;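 active = cell killing above 50% in the first pass at 4 µM, then a duplicate retest at 5 µM averaging 50% or more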;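 also: plate controls were cells with TRAIL plus DMSO for no effect and medium-only wells lacking cells for full effect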
C8 TRAIL sens – caspase-8 TRAIL sensitization; NB7+C8 cells + TRAIL, ATPlite viability luminescence; 1% of 360,000 active; inhibition (viability loss, TRAIL sensitization), % at 10 µM;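 active = compounds causing at least 50% loss of cell viability in the single-dose screen, relative to plate controls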
PPC1 cytotox – kills PPC-1 cells | shares compounds with PPC-1+TRAIL kill | PPC-1 viability, ATPlite luminescence, overnight | cytotoxicity, % at 5 µM | 50% of 1,200 active | AID 1447;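 active = reconfirmed compounds whose average cytotoxicity reaches 50% or more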;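 also: 0% = DMSO-treated cells and 100% = wells holding medium but no cells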
Active calls of the source: *; / = not tested or not shown.

SMILES	FLuc act counter	FLuc inh counter	PPC-1+TRAIL kill	C8 TRAIL sens	PPC1 cytotox
C/C(=N\NC(=O)COc1ccc(C(C)(C)C)cc1)c1cc2ccccc2o1	0.1	93.9*	76.8*	84.2*	76.7*
Cc1ccccc1NC(=O)c1ccc2c(c1)OCCO2	0.8	21.4	21.4	-1.3	18.7
COc1ccc(NCc2ccccc2[N+](=O)[O-])cc1OC	1.1	-6.5	20.7	-2.4	/
O=C(c1cc(-c2ccc(Cl)cc2Cl)on1)N1CCCCCC1	/	/	/	14.9	/
Oc1ccc(/C=N/Nc2cccc3cccnc23)c(O)c1	0.8	22.8	5.7	19.3	/
CN(C)CCCN(C(=O)c1nc2ccccc2s1)c1nc2ccc(F)cc2s1	/	/	/	1.8	/
Cn1ccc(NC(=O)c2ccc(Cl)cc2)n1	/	/	/	11.9	/
CCN(Cc1nc2cc(Cl)ccc2c(=O)[nH]1)C(=O)COc1ccccc1Cc1ccccc1	/	/	/	9.5	/
Cc1ccc(N/C=C/C(=O)c2cccs2)cc1C	0.1	94.1*	71.4*	78.3*	71.1*
O=C(Nc1cnc2ccccn2c1=O)c1ccc(Cl)cc1Cl	0.3	75.0*	37.4	62.2*	47.8
Cc1cc(C(=O)N/N=C/c2ccc3c(c2)OCO3)c2ccccc2n1	/	/	-2.9	6.3	/
COc1ccc(-c2ccc3c(c2)S(=O)(=O)c2cccc(C(=O)N4CCN(c5ccc(Cl)cn5)CC4)c2C3=O)cc1OC	/	/	/	12.5	/
CC(C)c1ccc(/C=C/C2=NNC(=O)CC2)cc1	0.7	26.3	-2.6	15.0	/
COc1ccc(CNC(=O)COC(=O)c2ccc(Br)o2)cc1	/	/	/	7.4	/
CCOC(=O)N=Nc1c2ccccc2c2nc3no[nH]c3nc12	1.1	-5.7	83.1*	96.2*	81.2*
COc1cc(/C=N/Nc2nncc3ccccc23)cc(OC)c1OC	/	/	/	30.8	/
Cc1ccc(C)c(NS(=O)(=O)c2cc(C(N)=O)ccc2C)c1	1.1	-6.2	15.5	2.3	-1.3
NS(=O)(=O)c1cccc(NC(=O)c2cc3ccccc3o2)c1	0.2	83.7*	35.1	63.4*	36.0
CCCCOc1ccc(-c2nc(-c3cccnc3)no2)cc1	0.8	22.3	31.4	16.6	/
O=C(Nc1ccc2c(c1)OCO2)c1cnn2c(C(F)(F)F)cc(-c3ccco3)nc12	1	-2.4	13.5	-4.1	/
N#Cc1c(SCC(=O)N2CCCCC2)nsc1SCC(=O)N1CCCCC1	1	-4.8	2.9	6.2	18.2
O=C(CSc1nnc(-c2ccc(O)cc2)o1)Nc1ccc2c(c1)OCCO2	1	4.5	65.3*	34.4	66.0*
Cc1cc(C(=O)Nc2ccc3ccccc3c2)oc1C	/	/	/	18.9	/
Cc1cc(C(=O)Nc2ccc(Cl)cc2)c(C)n1-c1ccccc1	/	/	82.7*	82.7*	79.4*
Cc1ccc(C(=O)N(C)c2ccc(OCC(=O)N3c4ccc(C)cc4C4CN(C)CCC43)cc2)cc1 (configuration not stated)	0.1	87.9*	51.7*	51.8*	46.2
SMILES	FLuc act counter	FLuc inh counter	PPC-1+TRAIL kill	C8 TRAIL sens	PPC1 cytotox
NS(=O)(=O)c1ccc(CCNC(=O)CSc2nc3ccccc3c(=O)n2CCN2CCOCC2)cc1	1	-3.6	5.7	0.6	/
COc1ccc(C(=O)COC(=O)c2n[nH]c3ccccc23)c(OC)c1	/	/	/	6.1	/
COCCN1C(=O)c2ccc(C(=O)NCc3cccnc3)cc2C1=O	1	-3.2	-1.4	4.5	12.4
CCOc1ccc(-n2c(SC)nc3c(c2=O)SCC3)cc1	1	1.4	-9.9	21.3	-12.2
COc1cccc(C(=O)Cn2c(NCCCO)nc3ccccc32)c1	/	/	/	5.2	/
Cc1nnc(NC(=O)C2CCCN(S(=O)(=O)Cc3ccccc3)C2)s1 (configuration not stated)	1.1	-7.0	-1.5	3.0	/
CC(c1ccccc1)c1nnc(NC(=O)c2ccc3c(c2)OCO3)s1 (configuration not stated)	/	/	11.7	10.3	/
c1ccc(-n2ncc3c(N4CCCCC4)ncnc32)cc1	0.1	89.3*	80.0*	86.0*	78.7*
O=C(/C=C/c1ccccc1Cl)Nc1ccccc1	/	/	36.3	34.5	/
Cc1ccc(-c2nc(N/N=C/c3ccncc3)c3ccccc3n2)cc1	0	98.5*	97.7*	91.6*	97.6*
